Source: ChEMBL document CHEMBL3352165 (Eur J Med Chem, 2014)
Active and inactive are the calls of the source. The rule behind the calls is not given here.

How the values were obtained:
[1] = Antitumor activity against human Calu3 cells xenografted in BALB/cA mouse assessed as tumor growth inhibition at 200 mg/kg, po; format: functional; conditions: Calu-3, read-out: TGI
In short: (§1)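 Female BALB/cA nude mice, 6–7 weeks old, implanted s.c. on midright side with 2×10^6 Calu-3 cells in 0.2 ml PBS. Grouped at 60–150 mm³ tumour volume (6 per treated group, 12 vehicle). Oral dosing in 0.5% CMC with 0.1% Tween-80. Caliper volume = L×W²×0.5; inhibition = (1 − T/C)×100% on relative tumour volume; weight tracked for 21 d.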

[2] = system: BT-474; assay: Induction of cell cycle arrest in human BT474 cells assessed as accumulation at G1 phase at 1 uM incubated for 12 hrs by propidium iodide staining based flow cytometry (reference value: 67%); format: functional
[3] = system: BT-474; assay: Induction of apoptosis in human BT474 cells at 1 uM incubated for 12 hrs by propidium iodide staining based flow cytometry (reference value: 1%); format: functional
[4] = system: BT-474; assay: Induction of apoptosis in human BT474 cells at 10 uM incubated for 12 hrs by propidium iodide staining based flow cytometry (reference value: 1%); format: functional
[5] = system: BT-474; assay: Induction of cell cycle arrest in human BT474 cells assessed as accumulation at S phase at 1 uM incubated for 12 hrs by propidium iodide staining based flow cytometry (reference value: 19%); format: functional
[6] = target: T1, Receptor tyrosine-protein kinase erbB-2 (Homo sapiens, UniProt P04626); conditions: BT-474, 0.001 to 10 uM
[7] = system: MRC5; assay: cells; conditions: Homo sapiens, MRC5, 72 h
[8] = target: T1, Receptor tyrosine-protein kinase erbB-2; conditions: BT-474, 0.001 to 10 uM; remark: listed apart in the source
[9] = system: A-431; assay: Cytotoxicity against human A431 cells assessed as inhibition of cell growth after 72 hrs by sulforhodamine B assay; format: functional, cell-based; conditions: A-431, 72 h
In short: (§2)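 Cells grown in RPMI-1640 with 5% FBS and plated at 5.0×10^4/ml. Next day exposed to 0.5–5000 ng/ml for 3 days. Survival read by sulforhodamine B staining. IC50 taken from growth curves; mean of at least three determinations.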

[10] = cells; conditions: Homo sapiens, SK-OV-3, 72 h
[11] = system: BT-474; assay: Induction of cell cycle arrest in human BT474 cells assessed as accumulation at G1 phase at 0.1 uM incubated for 12 hrs by propidium iodide staining based flow cytometry (reference value: 67%); format: functional
[12] = system: BT-474; assay: Induction of cell cycle arrest in human BT474 cells assessed as accumulation at G1 phase at 0.001 uM incubated for 12 hrs by propidium iodide staining based flow cytometry (reference value: 67%); format: functional
[13] = system: BT-474; assay: Induction of cell cycle arrest in human BT474 cells assessed as accumulation at S phase at 10 uM incubated for 12 hrs by propidium iodide staining based flow cytometry (reference value: 19%); format: functional
[14] = system: BT-474; assay: Induction of cell cycle arrest in human BT474 cells assessed as accumulation at G2/M phase at 10 uM incubated for 12 hrs by propidium iodide staining based flow cytometry (reference value: 14%); format: functional
[15] = system: Mus musculus; assay: Toxicity in human Calu3 cells xenografted BALB/cA mouse assessed as body weight loss at 200 mg/kg, po measured every other day for 21 days; format: organism-based, Calu-3; parameters: dose 200 mg/kg, route oral; conditions: in vivo, 504 h
In short: (§3)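 Female BALB/cA nude mice, 6–7 weeks old, implanted s.c. on the mid-right flank with 2×10^6 Calu-3 cells in 0.2 ml PBS. At 60–150 mm³ tumour volume, mice randomised into six per treatment group (twelve vehicle controls). Oral dosing in 0.5% CMC aqueous solution with 0.1% Tween-80. Body weight recorded every other day for 21 d.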

[16] = system: Mus musculus; assay: Toxicity in human Calu3 cells xenografted BALB/cA mouse assessed as body weight loss at 100 mg/kg, po measured every other day for 21 days; format: organism-based, Calu-3; parameters: dose 100 mg/kg, route oral; conditions: in vivo, 504 h; in short: as §3
[17] = system: BT-474; assay: Induction of apoptosis in human BT474 cells at 0.1 uM incubated for 12 hrs by propidium iodide staining based flow cytometry (reference value: 1%); format: functional
[18] = system: BT-474; assay: Induction of cell cycle arrest in human BT474 cells assessed as accumulation at G2/M phase at 1 uM incubated for 12 hrs by propidium iodide staining based flow cytometry (reference value: 14%); format: functional
[19] = target: T1, Receptor tyrosine-protein kinase erbB-2; conditions: BT-474, 0.001 to 10 uM; remark: listed apart in the source
[20] = target: Vascular endothelial growth factor receptor 2 (Homo sapiens, UniProt P35968); assay: Inhibition of KDR phosphorylation (unknown origin) expressed in human HUVEC at 0.001 to 1 uM incubated for 2 hrs by Western blot method
[21] = Cytotoxicity against human SKBR3 cells assessed as inhibition of cell growth after 72 hrs by sulforhodamine B assay; format: functional, cell-based; conditions: SK-BR-3, 72 h; in short: as §2
[22] = system: BT-474; assay: Induction of cell cycle arrest in human BT474 cells assessed as accumulation at S phase at 0.001 uM incubated for 12 hrs by propidium iodide staining based flow cytometry (reference value: 19%); format: functional
[23] = system: BT-474; assay: Induction of cell cycle arrest in human BT474 cells assessed as accumulation at G2/M phase at 0.1 uM incubated for 12 hrs by propidium iodide staining based flow cytometry (reference value: 14%); format: functional
[24] = system: BT-474; assay: Cytotoxicity against human BT474 cells assessed as inhibition of cell growth after 72 hrs by sulforhodamine B assay; format: functional, cell-based; conditions: BT-474, 72 h; in short: as §2
[25] = system: BT-474; assay: Induction of cell cycle arrest in human BT474 cells assessed as accumulation at G2/M phase at 0.001 uM incubated for 12 hrs by propidium iodide staining based flow cytometry (reference value: 14%); format: functional
[26] = system: BT-474; assay: Induction of apoptosis in human BT474 cells at 0.01 uM incubated for 12 hrs by propidium iodide staining based flow cytometry (reference value: 1%); format: functional
[27] = system: BT-474; assay: Induction of cell cycle arrest in human BT474 cells assessed as accumulation at S phase at 0.1 uM incubated for 12 hrs by propidium iodide staining based flow cytometry (reference value: 19%); format: functional
[28] = system: MDA-MB-231; assay: cells; conditions: Homo sapiens, MDA-MB-231, 72 h
[29] = system: BT-474; assay: Induction of cell cycle arrest in human BT474 cells assessed as accumulation at G1 phase at 10 uM incubated for 12 hrs by propidium iodide staining based flow cytometry (reference value: 67%); format: functional
[30] = system: MDA-MB-453; assay: cells; conditions: Homo sapiens, MDA-MB-453, 72 h
[31] = Antitumor activity against human Calu3 cells xenografted in BALB/cA mouse assessed as tumor growth inhibition at 100 mg/kg, po; format: functional; conditions: Calu-3, read-out: TGI; in short: as §1
[32] = system: BT-474; assay: Induction of cell cycle arrest in human BT474 cells assessed as accumulation at G2/M phase at 0.01 uM incubated for 12 hrs by propidium iodide staining based flow cytometry (reference value: 14%); format: functional
[33] = system: NCI-H460; assay: cells; conditions: Homo sapiens, NCI-H460, 72 h
[34] = cells; conditions: Homo sapiens, Calu-3, 72 h
[35] = system: BT-474; assay: Induction of cell cycle arrest in human BT474 cells assessed as accumulation at S phase at 0.01 uM incubated for 12 hrs by propidium iodide staining based flow cytometry (reference value: 19%); format: functional
[36] = system: MCF7; assay: Cytotoxicity against human MCF7 cells assessed as inhibition of cell growth after 72 hrs by sulforhodamine B assay; format: functional, cell-based; conditions: MCF7, 72 h; in short: as §2
[37] = target: Platelet-derived growth factor receptor beta (Homo sapiens, UniProt P09619); assay: Inhibition of PDGFRbeta phosphorylation (unknown origin) expressed in human U87MG cells at 0.001 to 1 uM incubated for 2 hrs by Western blot method; conditions: U-87MG ATCC
[38] = system: BT-474; assay: Induction of apoptosis in human BT474 cells at 0.001 uM incubated for 12 hrs by propidium iodide staining based flow cytometry (reference value: 1%); format: functional
[39] = system: BT-474; assay: Induction of cell cycle arrest in human BT474 cells assessed as accumulation at G1 phase at 0.01 uM incubated for 12 hrs by propidium iodide staining based flow cytometry (reference value: 67%); format: functional
[40] = target: Mast/stem cell growth factor receptor Kit (Homo sapiens, UniProt P10721); assay: Inhibition of c-KIT phosphorylation (unknown origin) expressed in human NCI-H526 cells at 0.001 to 1 uM incubated for 2 hrs by Western blot method
Mast/stem cell growth factor receptor Kit, sequence (P10721 whole entry): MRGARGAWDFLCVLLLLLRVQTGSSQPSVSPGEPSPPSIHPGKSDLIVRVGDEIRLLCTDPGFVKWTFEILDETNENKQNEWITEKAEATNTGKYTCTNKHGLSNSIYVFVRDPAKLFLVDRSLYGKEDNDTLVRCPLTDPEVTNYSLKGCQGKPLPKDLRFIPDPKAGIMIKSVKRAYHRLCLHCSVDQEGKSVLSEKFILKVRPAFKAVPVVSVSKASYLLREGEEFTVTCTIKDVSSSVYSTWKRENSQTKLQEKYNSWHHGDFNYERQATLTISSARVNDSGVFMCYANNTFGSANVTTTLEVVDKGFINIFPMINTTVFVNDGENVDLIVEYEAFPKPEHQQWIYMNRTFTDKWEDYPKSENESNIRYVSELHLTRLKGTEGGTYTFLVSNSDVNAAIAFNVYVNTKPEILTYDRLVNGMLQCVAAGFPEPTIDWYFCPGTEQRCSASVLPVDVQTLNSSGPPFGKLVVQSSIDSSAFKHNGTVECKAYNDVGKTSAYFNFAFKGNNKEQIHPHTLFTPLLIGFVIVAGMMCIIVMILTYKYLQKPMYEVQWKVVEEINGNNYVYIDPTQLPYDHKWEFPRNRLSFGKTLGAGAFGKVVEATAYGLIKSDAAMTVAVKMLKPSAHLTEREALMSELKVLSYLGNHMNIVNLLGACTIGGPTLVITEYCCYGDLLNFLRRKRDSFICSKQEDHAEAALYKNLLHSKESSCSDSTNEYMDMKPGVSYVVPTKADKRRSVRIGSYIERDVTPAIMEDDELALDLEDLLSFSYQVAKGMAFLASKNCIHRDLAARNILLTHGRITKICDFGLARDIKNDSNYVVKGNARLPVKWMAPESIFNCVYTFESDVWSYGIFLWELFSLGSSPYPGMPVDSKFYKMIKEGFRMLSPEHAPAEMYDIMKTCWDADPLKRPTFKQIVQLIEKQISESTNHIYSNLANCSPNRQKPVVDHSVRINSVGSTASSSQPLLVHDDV

T1 sequence (P04626 whole entry): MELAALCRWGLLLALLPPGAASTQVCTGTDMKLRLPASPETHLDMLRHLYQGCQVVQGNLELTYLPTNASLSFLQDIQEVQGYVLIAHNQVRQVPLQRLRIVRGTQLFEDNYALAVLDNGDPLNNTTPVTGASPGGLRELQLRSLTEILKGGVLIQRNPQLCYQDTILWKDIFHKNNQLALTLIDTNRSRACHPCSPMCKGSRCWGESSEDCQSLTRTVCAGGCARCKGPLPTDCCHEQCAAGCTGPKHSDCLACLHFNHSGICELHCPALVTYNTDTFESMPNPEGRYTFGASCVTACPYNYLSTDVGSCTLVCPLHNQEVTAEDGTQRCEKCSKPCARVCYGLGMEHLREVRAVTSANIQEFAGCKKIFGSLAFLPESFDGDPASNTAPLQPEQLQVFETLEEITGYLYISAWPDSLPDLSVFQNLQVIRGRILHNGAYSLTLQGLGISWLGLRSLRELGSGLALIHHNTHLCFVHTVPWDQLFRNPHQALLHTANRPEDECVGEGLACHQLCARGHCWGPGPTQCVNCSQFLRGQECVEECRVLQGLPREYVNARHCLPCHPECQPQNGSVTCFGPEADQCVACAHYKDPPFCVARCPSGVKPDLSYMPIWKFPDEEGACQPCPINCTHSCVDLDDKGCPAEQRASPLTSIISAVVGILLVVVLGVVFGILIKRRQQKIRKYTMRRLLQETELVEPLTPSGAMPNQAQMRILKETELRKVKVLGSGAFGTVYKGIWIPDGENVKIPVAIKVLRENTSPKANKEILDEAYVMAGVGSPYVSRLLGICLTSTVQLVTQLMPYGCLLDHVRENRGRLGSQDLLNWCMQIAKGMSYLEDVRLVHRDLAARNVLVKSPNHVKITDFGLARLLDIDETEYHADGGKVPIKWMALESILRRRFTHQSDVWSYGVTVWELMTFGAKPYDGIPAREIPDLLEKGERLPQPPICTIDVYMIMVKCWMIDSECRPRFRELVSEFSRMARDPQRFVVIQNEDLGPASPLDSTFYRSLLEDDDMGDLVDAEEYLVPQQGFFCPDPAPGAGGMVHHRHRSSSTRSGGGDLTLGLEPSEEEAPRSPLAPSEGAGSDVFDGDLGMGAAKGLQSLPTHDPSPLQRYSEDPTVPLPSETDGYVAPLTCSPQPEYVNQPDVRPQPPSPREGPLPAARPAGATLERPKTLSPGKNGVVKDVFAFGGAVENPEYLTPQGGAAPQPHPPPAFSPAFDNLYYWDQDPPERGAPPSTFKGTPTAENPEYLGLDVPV
Vascular endothelial growth factor receptor 2, sequence (P35968 whole entry): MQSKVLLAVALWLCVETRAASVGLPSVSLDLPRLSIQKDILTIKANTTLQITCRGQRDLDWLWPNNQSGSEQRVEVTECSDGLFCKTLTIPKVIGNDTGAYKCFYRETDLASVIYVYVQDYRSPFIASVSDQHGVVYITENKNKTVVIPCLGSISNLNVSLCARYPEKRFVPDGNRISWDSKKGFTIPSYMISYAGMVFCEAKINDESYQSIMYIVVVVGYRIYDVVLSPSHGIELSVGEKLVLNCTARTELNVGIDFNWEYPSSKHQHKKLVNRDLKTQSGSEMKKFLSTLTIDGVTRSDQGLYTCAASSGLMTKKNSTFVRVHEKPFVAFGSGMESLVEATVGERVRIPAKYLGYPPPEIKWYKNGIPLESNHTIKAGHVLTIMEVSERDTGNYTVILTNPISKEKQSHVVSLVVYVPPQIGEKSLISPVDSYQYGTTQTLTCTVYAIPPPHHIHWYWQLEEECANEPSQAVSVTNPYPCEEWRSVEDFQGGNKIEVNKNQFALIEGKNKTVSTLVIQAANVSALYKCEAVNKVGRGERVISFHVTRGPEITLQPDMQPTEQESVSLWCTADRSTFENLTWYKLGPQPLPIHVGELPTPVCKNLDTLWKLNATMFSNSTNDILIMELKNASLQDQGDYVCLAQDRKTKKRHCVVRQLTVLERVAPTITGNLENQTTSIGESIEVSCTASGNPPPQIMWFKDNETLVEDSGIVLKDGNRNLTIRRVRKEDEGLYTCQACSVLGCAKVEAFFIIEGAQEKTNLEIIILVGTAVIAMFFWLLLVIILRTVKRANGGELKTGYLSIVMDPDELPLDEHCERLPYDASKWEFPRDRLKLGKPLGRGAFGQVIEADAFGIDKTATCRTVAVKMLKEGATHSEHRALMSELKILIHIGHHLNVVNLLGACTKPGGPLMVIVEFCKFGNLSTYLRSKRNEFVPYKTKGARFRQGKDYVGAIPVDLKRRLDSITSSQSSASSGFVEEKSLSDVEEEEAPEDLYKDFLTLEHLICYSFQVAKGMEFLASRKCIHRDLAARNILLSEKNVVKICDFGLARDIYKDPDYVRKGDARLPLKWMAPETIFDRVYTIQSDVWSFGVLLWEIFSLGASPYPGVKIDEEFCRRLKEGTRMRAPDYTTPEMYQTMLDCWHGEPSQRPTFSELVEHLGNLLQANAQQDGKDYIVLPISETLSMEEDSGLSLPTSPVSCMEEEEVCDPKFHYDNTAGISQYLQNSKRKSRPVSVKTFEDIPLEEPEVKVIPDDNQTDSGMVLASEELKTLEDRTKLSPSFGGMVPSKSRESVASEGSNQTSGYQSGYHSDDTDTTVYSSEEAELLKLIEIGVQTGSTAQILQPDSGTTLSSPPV
Platelet-derived growth factor receptor beta, sequence (P09619 whole entry): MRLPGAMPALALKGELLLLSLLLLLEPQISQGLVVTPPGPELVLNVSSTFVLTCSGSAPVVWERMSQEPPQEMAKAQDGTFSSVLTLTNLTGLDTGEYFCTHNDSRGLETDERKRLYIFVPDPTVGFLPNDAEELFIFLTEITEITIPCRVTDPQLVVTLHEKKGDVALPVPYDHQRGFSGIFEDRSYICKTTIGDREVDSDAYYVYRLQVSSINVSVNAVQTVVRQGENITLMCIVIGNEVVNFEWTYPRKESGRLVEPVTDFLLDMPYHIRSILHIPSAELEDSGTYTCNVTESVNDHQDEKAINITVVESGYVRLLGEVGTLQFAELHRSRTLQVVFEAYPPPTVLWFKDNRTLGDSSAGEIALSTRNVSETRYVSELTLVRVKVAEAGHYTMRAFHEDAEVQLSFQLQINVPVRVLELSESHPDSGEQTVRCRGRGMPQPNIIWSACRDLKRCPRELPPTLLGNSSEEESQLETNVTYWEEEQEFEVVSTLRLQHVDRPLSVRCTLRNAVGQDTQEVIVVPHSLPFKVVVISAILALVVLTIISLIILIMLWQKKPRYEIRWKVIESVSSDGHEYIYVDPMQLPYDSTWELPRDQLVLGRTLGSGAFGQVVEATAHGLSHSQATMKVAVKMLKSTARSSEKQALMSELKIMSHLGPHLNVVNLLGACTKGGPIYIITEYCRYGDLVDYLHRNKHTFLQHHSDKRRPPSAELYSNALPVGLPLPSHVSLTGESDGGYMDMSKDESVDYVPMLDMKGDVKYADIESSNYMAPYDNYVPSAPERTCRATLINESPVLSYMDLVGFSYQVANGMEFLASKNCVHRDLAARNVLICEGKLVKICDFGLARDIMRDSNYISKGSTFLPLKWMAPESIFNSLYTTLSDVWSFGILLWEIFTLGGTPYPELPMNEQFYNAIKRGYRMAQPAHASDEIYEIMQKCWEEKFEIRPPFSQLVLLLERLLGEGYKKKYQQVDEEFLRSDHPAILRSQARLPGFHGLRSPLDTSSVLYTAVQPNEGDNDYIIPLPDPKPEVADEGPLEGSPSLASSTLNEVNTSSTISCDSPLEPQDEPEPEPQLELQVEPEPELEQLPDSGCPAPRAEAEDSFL

CS(=O)(=O)CCNCc1ccc(-c2ccc3ncnc(Nc4ccc(OCc5cccc(F)c5)c(Cl)c4)c3c2)o1 [LAPATINIB]
inhibition in vivo at 200 mg/kg [1]: 70% | Activity [2]: 84% | Activity [3]: 6% | Activity [4]: 13% | Activity [5]: 6% | inhibition [6]: Active | IC50 [7]: > 100000 nM | inhibition [8]: Active | IC50 [9]: 643 nM | IC50 [10]: 590 nM | Activity [11]: 84% | Activity [12]: 71% | Activity [13]: 8% | Activity [14]: 11% | Activity [15]: Non-toxic | Activity [16]: Non-toxic | Activity [17]: 4% | Activity [18]: 10% | inhibition [19]: Active | inhibition [20]: inactive | IC50 [21]: 30.1 nM | Activity [22]: 15% | Activity [23]: 10% | IC50 [24]: 63.9 nM | Activity [25]: 14% | Activity [26]: 1% | Activity [27]: 6% | IC50 [28]: > 100000 nM | Activity [29]: 81% | IC50 [30]: 190 nM | inhibition in vivo at 100 mg/kg [31]: 56% | Activity [32]: 11% | IC50 [33]: > 100000 nM | IC50 [34]: 230 nM | Activity [35]: 7% | IC50 [36]: 8470 nM | inhibition [37]: inactive | Activity [38]: 1% | Activity [39]: 82% | inhibition [40]: inactive
